Screens (PubChem BioAssay)
Ecoli rRNA inh: inhibits bacterial ribosomal RNA function over humanized ribosomes; E. coli WT GFP vs humanized-ribosome RFP mutants, fluorescence, 24 h; stronger effect = lower value; DMSO median 0, no signal -100; GFP signal change (wild-type ribosome), % (concentration not given with the values); actives 1.6% (n = 350,000);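 active = significant combined selectivity score with lowered wild-type GFP, culture density cut under 30%, mutant RFP and density less affected; inactive = any of these conditions unmet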
ERp5 inh: blocks human ERp5 reductase activity on insulin. Q15084. actives 0.05% (n = 350,000). AID 651711. ERp5 insulin aggregation, absorbance 650 nm, 90 min. inhibition, % at 9.99 µM;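 active = mean replicate inhibition above about 25%, with every replicate also reaching it, limit read from the data, passing the limit was not always enough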
Target sequence (Q15084 whole entry, looked up): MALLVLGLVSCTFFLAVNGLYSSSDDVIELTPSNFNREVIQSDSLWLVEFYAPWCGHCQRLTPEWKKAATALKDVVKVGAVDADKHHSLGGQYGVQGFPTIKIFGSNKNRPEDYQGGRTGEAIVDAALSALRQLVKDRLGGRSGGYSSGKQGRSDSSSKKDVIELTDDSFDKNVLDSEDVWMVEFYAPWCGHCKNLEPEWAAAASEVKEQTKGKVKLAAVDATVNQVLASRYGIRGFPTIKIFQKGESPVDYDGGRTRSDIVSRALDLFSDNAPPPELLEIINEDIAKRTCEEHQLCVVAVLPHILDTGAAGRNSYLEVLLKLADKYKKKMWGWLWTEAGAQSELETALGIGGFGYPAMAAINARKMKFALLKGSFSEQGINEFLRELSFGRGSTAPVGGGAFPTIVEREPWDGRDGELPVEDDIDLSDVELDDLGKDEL
FN deposit inh: fibronectin deposition inhibition | inhibition, % at 12.6 µM | AID 743247 | actives 0.086% (n = 350,000) | AH1F fibroblasts, Alexa488-fibronectin deposition fluorescence, overnight;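 active = mean inhibition across replicates of 30% or more, regardless of how many single replicates reach that level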;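 note: positive control wells lacked labelled fibronectin entirely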
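Schedule: 1 h cell adhesion before compound, then overnight fibronectin incubation; test system: AH1F fibroblast monolayer depositing Alexa488-labelled fibronectin into matrix; quantity: 10000 AH1F cells per well; probe or stimulus: fluorescent fibronectin at 24 nM final; signal: fluorescence, ex 485 nm, em 525 nm; evaluation: percent inhibition as loss of matrix-bound fibronectin fluorescence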
PvdQ acylase: blocks Pseudomonas aeruginosa PvdQ acylase activity. purified PvdQ acylase, fluorescence plate reader. inhibition, % at 10 µM. actives 0.063% (n = 340,000). AID 488965; in the data active = inhibition above about 30%, passing the limit was not always enough;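 note: 0% = vehicle neutral wells and 100% = reference inhibitor wells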
Env fusion inh: blocks HIV Env-driven cell-cell fusion. HeLa-JRFL Env/CEM21 cell fusion, luciferase. AID 651610. actives 1.1% (n = 360,000). inhibition, % at 12.3 µM;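 active = mean replicate inhibition score of at least 50 and every replicate individually at or above 50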;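 note: 0% = plate neutral controls and 100% = maraviroc near 300 nM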
PDI inh: blocks human protein disulfide isomerase activity; P07237; PDI insulin aggregation turbidity, A650, 90 min; inhibition, % at 10 µM; actives 0.052% (n = 350,000); AID 588391;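 active = mean inhibition across replicates of 30% or more, whatever share of single replicates reach that level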
* marks the source's active call; other numbers are inactive results; / = no result given; [ ] = dose if it differs, or a comment. Only some compounds are listed: those with a hit (about 2.2% of all), similar ones and a draw of the others.

SMILES	Ecoli rRNA inh	ERp5 inh	FN deposit inh	PvdQ acylase	Env fusion inh	PDI inh
O=C(O)CCSc1nc2ccccc2n1-c1ccccc1	-23.7*	-4.7	0.0	-11.9	-3.5	16.0
Cc1cccc(CN2CCN(C3CN(Cc4cn(Cc5ccc(Cl)cc5)nn4)S(=O)(=O)C3)CC2)c1 (configuration not stated)	-25.5*	-4.8	-7.5	/	31.8	/
C[C@H](CO)N1C[C@H](C)[C@H](CN(C)C(=O)c2cccnc2)Oc2cc(C#CC3(O)CCCC3)ccc2S1(=O)=O	3.4	1.8	/	/	/	/
O=C(CCl)Nc1ccc(Oc2cnc3ccccc3n2)cc1	/	/	2.7	-13.2	55.5*	27.8
COC(=O)C[C@H]1C[C@H]2c3cc(NS(=O)(=O)c4ccc(F)cc4)ccc3O[C@H]2[C@H](CO)O1	1.1	-13.1	-3.8	/	-5.1[16.7 µM]	/
COc1ccc(Cl)cc1C(=O)NNC(=S)NC(=O)c1cc(-c2ccc(Cl)cc2)nc2ccccc12	/	/	13.2	-6.2	94.4*	-0.3
N#Cc1c(NC(=O)c2ccccc2Cl)n(Cc2ccccc2)c2nc3ccccc3nc12	-16.6*	4.4	-3.4	-1.8	19.8	2.0
O/N=C(/CCc1ccccc1)c1ccc2c(c1)OCCO2	-25.0*	3.8	1.4	1.6	-4.0	-1.1
O=C(N/N=C/c1c[nH]c2ccccc12)c1ccc2c(c1)OCCO2	7.0	-5.5	4.4	15.5	-156.0	-5.5
CCC(NS(=O)(=O)c1c(C)[nH]c(=O)[nH]c1=O)C12CC3CC(CC(C3)C1)C2 (configuration not stated)	/	-8.7	-11.0	7.1	80.1*	9.7
Cc1nn(S(=O)(=O)c2ccccc2)c(C)c1Sc1ccc([N+](=O)[O-])cc1	/	/	/	-5.6	/	-3.7
CCOC(=O)[C@]12CCCC=C1N(CCc1ccc(OC)c(OC)c1)C(=O)[C@H](CC(=O)NCc1ccccc1)C2	-9.6	-8.2	-2.0	/	-22.4	/
O=S(=O)(NCCc1ccccc1)c1cccc2cccnc12	-24.9*	-1.6	5.7	1.1	9.7	2.1
CC[C@]12c3[nH]c4cc(-c5ccco5)ccc4c3CCN1C(=O)[C@@H](CC(=O)NCc1ccc(OC)c(OC)c1)C[C@@H]2C(=O)N1CCN(C(=O)C2CC2)CC1	-5.1	0.6	3.9	-18.2	-29.2	37.0*
COC(=O)c1cn(C(=O)c2ccc(C)cc2)c2ccccc12	-6.6	6.0	-1.5	-5.7	-44.6	-10.7
COc1cc(OC)cc(-c2cc(N)n(S(=O)(=O)c3cccc4nsnc34)n2)c1	-17.1	-6.6	9.5	-5.2	5.6	2.4
C[C@H]1CN([C@@H](C)CO)S(=O)(=O)c2ccc(-c3cncnc3)cc2O[C@@H]1CN(C)C(=O)C1CCCCC1	2.7	0.9	-17.9	/	-20.5[16.7 µM]	/
Cc1ccn2cc(-c3cccc(S(=O)(=O)N4CCCCC4)c3)nc2c1	-44.0*	2.0	-4.3	-14.3	2.1	1.5
C[C@H]1CCCCO[C@@H](CN(C)S(C)(=O)=O)[C@@H](C)CN([C@@H](C)CO)C(=O)c2cc(N(C)C)ccc2O1	3.8	-6.5	/	/	-14.5[16.7 µM]	/
Cn1nnnc1Sc1ncnc2scc(-c3ccccc3C(F)(F)F)c12	-17.9*	-0.6	-3.9	-11.1	1.6	-2.3
COC(=O)c1cn(CCCNC(=O)Nc2ccccc2)nn1	/	2.6	/	/	-3.2[16.7 µM]	/
Cc1ccc(-c2ccc3c(c2)O[C@@H](CN(C)C(=O)C2CCC2)[C@@H](C)CN([C@@H](C)CO)S3(=O)=O)cc1	-6.0	-11.1	/	/	14.1[16.7 µM]	/
CCOc1ccc(C(=O)Nc2cccc(C(=O)O)c2C)cc1Cl	-2.1	-10.8	-6.9	-8.8	59.7*	-6.0
COc1ccc2nc(-c3ccc(Cl)cc3)cc(C(=O)O)c2c1	-33.0*	4.4	/	-7.0	-20.2	-4.0
CN(C)Cc1cn(CC[C@@H]2CC[C@H](N)[C@H](CO)O2)nn1	2.7	-4.1	-7.2	/	63.1*[16.7 µM]	/
SMILES	Ecoli rRNA inh	ERp5 inh	FN deposit inh	PvdQ acylase	Env fusion inh	PDI inh
COc1ccc(C[C@H]2CCn3cc(nn3)COCCNC2=O)cc1	1.8	/	-1.7	/	/	/
COc1ccc(C2CN=NC23CCCc2ccccc2C3=O)cc1 (configuration not stated)	/	/	1.4	-14.9	-6.1	2.7
O=C(NNc1ccccn1)C(c1ccccc1)c1ccccc1	0.7	3.7	-18.3	19.8	-3.4	-17.8
O=C(NCC1CC1)c1cc([N+](=O)[O-])cc([N+](=O)[O-])c1	7.4	1.9	5.2	67.9*	-0.9	-1.9
O=C(C[C@@H]1CC[C@@H]2[C@H](COC[C@@H](O)CN2C(=O)c2ccccc2)O1)NCc1cccc(F)c1	-0.3	4.5	-2.4	/	/	/
Cc1ccc(NC(=O)CNC(=O)c2ccc(OC(F)F)cc2)cc1S(=O)(=O)N1CCCCCC1	-23.0*	2.0	3.3	-16.2	/	18.9
O=C(c1cccc(OCc2ccccc2)c1)N1CCOCC1	-0.3	-8.2	0.6	-2.0	-5.1	7.5
COc1ccc(CNc2ncnc3c2[nH]c2ccccc23)cc1	-55.4*	1.8	-3.0	/	22.2	1.7
CS(=O)(=O)N1CCN(c2ccccc2NC(=S)NC(=O)c2ccco2)CC1	-28.2*	-8.7	18.1	-11.2	-17.7	-9.6
CC[C@@H](CCC=C(C)C)C(=O)N(Cc1ccccc1)c1ccccc1	-1.9	-1.5	10.3	-12.5	16.3	4.4
C[C@H]1CN([C@@H](C)CO)C(=O)c2cccc(NS(=O)(=O)c3cn(C)cn3)c2O[C@H]1CN(C)C(=O)NC1CCCCC1	1.7	-7.9	-6.7	/	/	/
COc1ccc2c3c([nH]c2c1)[C@H](CO)N(S(C)(=O)=O)CC31CCN(C(=O)CN(C)C)CC1	5.4	/	/	/	/	/
Oc1cccc(NC(=S)N=Nc2c(O)[nH]c3ccccc23)c1	-54.1*	3.0	-3.7	7.7	7.2	10.3
CN1C(=O)c2cc(NC(=O)c3cccc(Cl)c3)ccc2OC[C@@H]2O[C@H](CC(=O)NC3CCCCC3)CC[C@@H]21	-6.3	/	-2.7	/	56.6*[16.7 µM]	/
CCCCCCCCN1C(=O)[C@H](CC(=O)NCc2cccs2)C[C@@]2(C(=O)OCC)CCCC=C12	7.2	5.2	5.4	/	88.2*	/
O=C(Nc1ccc(F)cc1)Nc1ccc2c(c1)[C@H]1C[C@H](CC(=O)N3CCCCC3)O[C@@H](CO)[C@H]1O2	-2.4	/	-6.0	/	-10.6[16.7 µM]	/
O=C(COc1cccc(NC(=O)c2cccs2)c1)c1ccc(F)cc1	-16.2	2.1	1.3	-7.2	/	-9.2
